High-throughput results as filed in PubChem BioAssay.
Rows were chosen to be rich in hits. Some 4.6% of all compounds tested hit in one or more screens of this group.
GPR7 antag = GPR7 receptor antagonists, primary screen, cell-based, fluorescence, single concentration. Neuropeptides B/W receptor type 1 (Homo sapiens), P48145. GPR7-expressing cells, fluorescence antagonist assay. inhibition, % at 4.4 µM. actives 1.1% (n = 290,000); in the data active = inhibition above about 16%, passing the limit was not always enough;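 note: cells stimulated with the agonist NPW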
Target sequence (P48145 whole entry, looked up): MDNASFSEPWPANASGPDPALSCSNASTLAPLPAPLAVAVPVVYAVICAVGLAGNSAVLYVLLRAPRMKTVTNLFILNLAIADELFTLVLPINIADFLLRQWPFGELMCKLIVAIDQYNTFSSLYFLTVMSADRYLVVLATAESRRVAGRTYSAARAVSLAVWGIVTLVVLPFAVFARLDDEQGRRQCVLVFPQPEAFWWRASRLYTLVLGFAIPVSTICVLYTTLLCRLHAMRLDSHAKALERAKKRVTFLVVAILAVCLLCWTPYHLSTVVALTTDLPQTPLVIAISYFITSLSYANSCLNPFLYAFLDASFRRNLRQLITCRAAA
TAAR1 antag = human TAAR1 antagonists, primary screen, Fluo-8 calcium fluorescence, CHO RD-HGA16 cells. actives 1.5% (n = 360,000). AID 624466, 2012. antagonist. Trace amine-associated receptor 1 (Homo sapiens), Q96RJ0. inhibition, % at 3 µM;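 active = inhibition above a per-plate cutoff, the mean inhibition of test compounds on that plate plus 3 SD, cut at about 49% in these data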
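Test system: CHO RD-HGA16 cells bearing hTAAR1 | Reagent: β-PEA, EC80 | Compound dosing: 3 µM, single point | Schedule: Dye loading 75 min at 37 °C, then 30 min room temperature | Signal: Calcium fluorescence with Fluo-8 | Evaluation: Percent inhibition of PEA-evoked calcium signal, max/basal emission ratio | Control set: DMSO-only wells and EC80 β-PEA-stimulated wells | Repeats: Singlicate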
CHO parental Ca = ATP-evoked calcium signal inhibitors, parental CHO, primary screen, counter-screen for OX1R antagonist project, cell-based, fluorescence, Fluo-8 calcium dye; parental CHO-K1, ATP-induced calcium, Fluo-8 fluorescence; inhibition, % at 5.6 µM; actives 0.63% (n = 330,000);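 active = inhibition above that plate's mean sample inhibition plus 3 SD, cut at about 26% in these data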
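Test system: untransfected parental CHO cell line; also added: ATP stimulus; dosing: 5.6 µM, single dose; signal: calcium-sensitive Fluo-8 fluorescence; measure: percent inhibition of ATP-evoked calcium rise, normalized to controls; benchmarks: low control ATP plus DMSO, high control DMSO only; replication: one well per compound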
OX1R antag-1 = OX1R (HCRTR1) antagonists, primary screen, fluorescence, CHO/OX1R cells, Fluo-8 calcium, orexin A; AID 434989, 2010; inhibition, % at 5 µM; actives 0.43% (n = 330,000); Fluo-8 calcium fluorescence;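 active = inhibition above its plate's threshold, mean inhibition of all tested compounds on the plate plus 3 SD, cut at about 37% in these data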
Target sequence (O43613 whole entry, looked up): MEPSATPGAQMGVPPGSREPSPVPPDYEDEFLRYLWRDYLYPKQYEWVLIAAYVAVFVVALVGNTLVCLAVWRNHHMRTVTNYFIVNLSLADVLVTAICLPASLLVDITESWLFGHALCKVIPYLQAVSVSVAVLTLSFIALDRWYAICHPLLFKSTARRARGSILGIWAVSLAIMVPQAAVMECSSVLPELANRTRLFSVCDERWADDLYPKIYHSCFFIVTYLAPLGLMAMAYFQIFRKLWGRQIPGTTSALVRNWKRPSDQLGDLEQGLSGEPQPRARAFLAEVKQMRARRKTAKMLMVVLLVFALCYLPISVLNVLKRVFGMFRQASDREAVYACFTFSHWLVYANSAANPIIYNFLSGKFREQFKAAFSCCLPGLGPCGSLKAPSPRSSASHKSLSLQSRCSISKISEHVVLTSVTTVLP
TAAR1 ag = human TAAR1 agonists, primary screen, Fluo-8 calcium fluorescence, CHO RD-HGA16 cells; Trace amine-associated receptor 1 (Homo sapiens), Q96RJ0; vehicle wells 0%, saturating PEA agonist 100%; activation, % at 3 µM; actives 0.99% (n = 360,000); AID 624467, 2012;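 active = activation above the mean activation of all test compounds in the run plus 3 SD, cut at about 38% in these data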
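Benchmarks: low control DMSO, high control PEA (EC100); System: CHO RD-HGA16 cells carrying human TAAR1 plus Gα16; Detection: Fluo-8 fluorescence, 5 s baseline then 140 s kinetic read; Schedule: 17-24 h plating, Fluo-8 75 min 37 °C, 30 min RT; Read-out basis: % activation from peak over basal fluorescence ratio, DMSO-to-PEA scaled.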
OX1R antag-2 = antagonists of human orexin 1 receptor (OX1R); Orexin/Hypocretin receptor type 1 (Homo sapiens), O43613; OX1R-expressing cells, FRET antagonist read-out; inhibition, % at 6.6 µM; actives 1.8% (n = 330,000); in the data active = inhibition mostly above about 38%, no sharp cut-off; inactive = mostly below about 40%
TAAR1 ag confirm = human TAAR1 agonists, retest of hits, confirmation, Fluo-8 calcium fluorescence, CHO RD-HGA16 cells; shares compounds with TAAR1 ag; scaled: DMSO 0%, maximal phenethylamine 100%; activation, % at 3 µM; actives 82% (n = 2,400); AID 651783, 2012;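 active = activation above a cutoff set at the run's mean compound activation plus 3 SD, cut at about 39% in these data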
Ga16 nonsel ag = nonselective calcium mobilization agonists, CHO-Ga16 cells, counter-screen for hTAAR1 agonist project, cell-based, fluorescence, CHO-Ga16 parental line | shares compounds with TAAR1 ag | Fluo-8 calcium fluorescence; normalized to maximal ATP response, DMSO zero | activation, % at 3 µM | actives 50% (n = 2,400) | AID 651787, 2012;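 active = activation above the run cutoff, the mean activation over all tested wells plus 3 SD, cut at about 12% in these data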
TAAR1 desensitize = TAAR1 desensitization by agonist hits, confirmation, counter-screen for TAAR1 agonist project, cell-based, fluorescence, tachyphylaxis; shares compounds with TAAR1 ag; CHO RD-HGA16 hTAAR1, Fluo-8 calcium, beta-PEA response inhibition; inhibition, % at 3 µM; actives 46% (n = 2,400);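 active = inhibition above the run cutoff, the mean inhibition of all test compounds plus 3 SD, cut at about 49% in these data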;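 note: beta-PEA stimulus applied at its EC80; loss of beta-PEA calcium signal after compound pretreatment read as receptor desensitization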
Ga16 nonsel ant = inhibition of ATP-evoked calcium response in CHO-Ga16 cells, counter-screen for TAAR1 agonist project, cell-based, fluorescence; shares compounds with TAAR1 ag; CHO-Ga16 ATP-induced calcium, Fluo-8 fluorescence; inhibition, % at 3 µM; actives 39% (n = 2,400); AID 651952, 2012;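 active = inhibition above the plate's mean compound inhibition plus 3 SD, computed per plate, cut at about 22% in these data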
A number is an active result.

How did CCN1CCc2c(C#N)c(N3CCOCC3)nc(NCc3ccccc3)c2C1 do in these assays?
GPR7 antag: inactive; TAAR1 antag: inactive; TAAR1 ag: inactive

How did O=C(CN1C(=O)COc2ccc(S(=O)(=O)N3CCCCC3)cc21)NCc1ccccc1Cl do in these assays?
GPR7 antag: inactive; TAAR1 antag: inactive; CHO parental Ca: inactive; OX1R antag-1: inactive; TAAR1 ag: inactive; OX1R antag-2: inactive

Results for CCCc1c(C(=O)N/N=C/c2cccs2)nnn1-c1nonc1N ?
GPR7 antag: inactive; TAAR1 antag: inactive; CHO parental Ca: inactive; OX1R antag-1: inactive; TAAR1 ag: 65.2; OX1R antag-2: inactive; TAAR1 ag confirm: inactive; Ga16 nonsel ag: 19.2; TAAR1 desensitize: inactive; Ga16 nonsel ant: inactive

Results for O=C(CSc1nc2[nH]ncc2c(=O)[nH]1)NCc1ccccc1 ?
GPR7 antag: inactive; TAAR1 antag: inactive; CHO parental Ca: inactive; OX1R antag-1: inactive; TAAR1 ag: inactive; OX1R antag-2: inactive

Results for O=C(NCc1ccccc1)C1CCCN(c2cnccn2)C1 (centres undefined) ?
GPR7 antag: inactive; TAAR1 antag: inactive; CHO parental Ca: inactive; OX1R antag-1: inactive; TAAR1 ag: inactive; OX1R antag-2: inactive

What do the screens show for `COC(=O)C[C@H]1C[C@H]2c3cc(NC(=O)C4CCOCC4)ccc3O[C@H]2[C@H](CO)O1`?
TAAR1 antag: inactive; TAAR1 ag: inactive

How did CC(=O)N1N=C(c2cccc([N+](=O)[O-])c2)OC1(C)c1cccs1 (centres undefined) do in these assays?
GPR7 antag: inactive; TAAR1 antag: 54; CHO parental Ca: inactive; OX1R antag-1: inactive; TAAR1 ag: 58; OX1R antag-2: inactive; TAAR1 ag confirm: inactive; Ga16 nonsel ag: inactive; TAAR1 desensitize: inactive; Ga16 nonsel ant: inactive

Results for COC(=O)C1=C(C)N(Cc2cccc(C(F)(F)F)c2)C(=NCc2cc(OC)c(OC)c(OC)c2)NC1CCc1ccccc1 (centres undefined) ?
TAAR1 antag: inactive; TAAR1 ag: inactive

Results for CCOc1cccc(-c2c(C(=O)N/N=C/c3ccc(Br)cc3)nnn2-c2nonc2N)c1 ?
GPR7 antag: inactive; TAAR1 antag: inactive; CHO parental Ca: inactive; OX1R antag-1: inactive; TAAR1 ag: 101.6; OX1R antag-2: inactive; TAAR1 ag confirm: 97.2; Ga16 nonsel ag: 81.9; TAAR1 desensitize: 57.8; Ga16 nonsel ant: 47.9

How did Cc1ccc2c(c1)[nH]c1c(=O)n(Cc3ccco3)cnc12 do in these assays?
GPR7 antag: inactive; TAAR1 antag: inactive; CHO parental Ca: inactive; OX1R antag-1: inactive; TAAR1 ag: 72.9; OX1R antag-2: inactive; TAAR1 ag confirm: 101.0; Ga16 nonsel ag: 74.0; TAAR1 desensitize: 89.3; Ga16 nonsel ant: 65.5

Results for Cn1c(CS/C(N)=N/N=C/c2ccccc2)c(Br)c(=O)n1-c1ccccc1 ?
GPR7 antag: inactive; TAAR1 antag: inactive; CHO parental Ca: inactive; OX1R antag-1: inactive; TAAR1 ag: 44.0; OX1R antag-2: inactive; TAAR1 ag confirm: 45.6; Ga16 nonsel ag: inactive; TAAR1 desensitize: inactive; Ga16 nonsel ant: inactive

How did O=C(N/N=C/c1cccc(O)c1)c1ccc(COc2cccc3cccnc23)cc1 do in these assays?
GPR7 antag: inactive; TAAR1 antag: inactive; CHO parental Ca: inactive; OX1R antag-1: inactive; TAAR1 ag: inactive; OX1R antag-2: inactive

How did O=C(CSc1n[nH]c(-c2ccncc2)n1)Nc1ccc(Cl)c(Cl)c1 do in these assays?
GPR7 antag: inactive; TAAR1 antag: inactive; CHO parental Ca: inactive; OX1R antag-1: inactive; TAAR1 ag: 102; OX1R antag-2: inactive; TAAR1 ag confirm: 66; Ga16 nonsel ag: 60; TAAR1 desensitize: inactive; Ga16 nonsel ant: 22

Results for Cc1ccccc1-c1cnc(C(O)c2ccc(Cl)cc2)[nH]1 (centres undefined) ?
TAAR1 antag: inactive; TAAR1 ag: inactive

How did Cc1ccc(C(=O)NCC2CCCO2)cc1S(=O)(=O)N1CCCCC1 (centres undefined) do in these assays?
GPR7 antag: inactive; TAAR1 antag: inactive; CHO parental Ca: inactive; OX1R antag-1: inactive; TAAR1 ag: inactive; OX1R antag-2: inactive

How did NC(=O)C1CC(=O)N(c2ccc(OCc3c(Cl)cccc3Cl)cc2)C1 (centres undefined) do in these assays?
GPR7 antag: inactive; TAAR1 antag: inactive; CHO parental Ca: inactive; OX1R antag-1: inactive; TAAR1 ag: 44.3; OX1R antag-2: inactive; TAAR1 ag confirm: inactive; Ga16 nonsel ag: 15.0; TAAR1 desensitize: inactive; Ga16 nonsel ant: inactive

How did COc1ccccc1CCNC(=O)C(=O)NCC1OCCN1S(=O)(=O)c1ccc(C)cc1 (centres undefined) do in these assays?
GPR7 antag: inactive; TAAR1 antag: inactive; CHO parental Ca: inactive; OX1R antag-1: inactive; TAAR1 ag: 62.7; OX1R antag-2: inactive; TAAR1 ag confirm: 76.4; Ga16 nonsel ag: inactive; TAAR1 desensitize: 58.1; Ga16 nonsel ant: inactive

What do the screens show for `Cc1ccc(NC(=O)NC(=O)CN2C(=O)NC3(CCc4ccccc43)C2=O)c(C)c1` (centres undefined)?
GPR7 antag: inactive; TAAR1 antag: inactive; CHO parental Ca: inactive; OX1R antag-1: inactive; TAAR1 ag: inactive; OX1R antag-2: inactive

How did CC(=O)OC[C@@H]1CN(Cc2ccccc2)C[C@H](n2cnc3c(NCc4ccc(F)cc4)ncnc32)O1 do in these assays?
TAAR1 antag: inactive; TAAR1 ag: inactive

Results for COc1cc(S(=O)(=O)N2CCN(C(=O)c3ccco3)CC2)ccc1Cl ?
GPR7 antag: inactive; TAAR1 antag: inactive; CHO parental Ca: inactive; OX1R antag-1: inactive; TAAR1 ag: inactive; OX1R antag-2: inactive

Results for COc1ccc(-c2cc(C(=O)NCC3CCCO3)c3ccccc3n2)cc1 (centres undefined) ?
GPR7 antag: inactive; TAAR1 antag: inactive; CHO parental Ca: inactive; OX1R antag-1: inactive; TAAR1 ag: inactive; OX1R antag-2: inactive
